Measured values taken from ChEMBL document CHEMBL2016515, “Triazoloamides as potent γ-secretase modulators with reduced hERG liability” (Bioorg Med Chem Lett, 2012).

Legend:
Gamma-secretase [1] = test: Inhibition of gamma secretase-mediated amyloid beta40 production in human SH-SY5Y cells overexpressing beta-APP C-terminal SPA4CT by electrochemiluminescent analysis; type: cell-based
In short: (§1)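 Each compound tested in at least two independent experiments; values reported in μM.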

[2] = Inhibition of gamma-secretase-mediated notch intracellular domain cleavage in HeLa cells by luciferase reporter gene assay; type: cell-based
In short: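 Split-luciferase complementation: γ-secretase cleavage of NotchΔE frees NICD fused to N-terminal luciferase, which enters the nucleus and binds RBP-Jk fused to C-terminal luciferase. Total luminescence is read after adding luciferin to lysed cells. At least two independent experiments; values in μM.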

Gamma-secretase [3] = test: Inhibition of gamma secretase-mediated amyloid beta42 production in human SH-SY5Y cells overexpressing beta-APP C-terminal SPA4CT by electrochemiluminescent analysis; type: cell-based; in short: as §1
[4] = biological target: Voltage-gated inwardly rectifying potassium channel KCNH2 (Homo sapiens, UniProt Q12809)
Sequence of Voltage-gated inwardly rectifying potassium channel KCNH2 (Q12809 whole entry): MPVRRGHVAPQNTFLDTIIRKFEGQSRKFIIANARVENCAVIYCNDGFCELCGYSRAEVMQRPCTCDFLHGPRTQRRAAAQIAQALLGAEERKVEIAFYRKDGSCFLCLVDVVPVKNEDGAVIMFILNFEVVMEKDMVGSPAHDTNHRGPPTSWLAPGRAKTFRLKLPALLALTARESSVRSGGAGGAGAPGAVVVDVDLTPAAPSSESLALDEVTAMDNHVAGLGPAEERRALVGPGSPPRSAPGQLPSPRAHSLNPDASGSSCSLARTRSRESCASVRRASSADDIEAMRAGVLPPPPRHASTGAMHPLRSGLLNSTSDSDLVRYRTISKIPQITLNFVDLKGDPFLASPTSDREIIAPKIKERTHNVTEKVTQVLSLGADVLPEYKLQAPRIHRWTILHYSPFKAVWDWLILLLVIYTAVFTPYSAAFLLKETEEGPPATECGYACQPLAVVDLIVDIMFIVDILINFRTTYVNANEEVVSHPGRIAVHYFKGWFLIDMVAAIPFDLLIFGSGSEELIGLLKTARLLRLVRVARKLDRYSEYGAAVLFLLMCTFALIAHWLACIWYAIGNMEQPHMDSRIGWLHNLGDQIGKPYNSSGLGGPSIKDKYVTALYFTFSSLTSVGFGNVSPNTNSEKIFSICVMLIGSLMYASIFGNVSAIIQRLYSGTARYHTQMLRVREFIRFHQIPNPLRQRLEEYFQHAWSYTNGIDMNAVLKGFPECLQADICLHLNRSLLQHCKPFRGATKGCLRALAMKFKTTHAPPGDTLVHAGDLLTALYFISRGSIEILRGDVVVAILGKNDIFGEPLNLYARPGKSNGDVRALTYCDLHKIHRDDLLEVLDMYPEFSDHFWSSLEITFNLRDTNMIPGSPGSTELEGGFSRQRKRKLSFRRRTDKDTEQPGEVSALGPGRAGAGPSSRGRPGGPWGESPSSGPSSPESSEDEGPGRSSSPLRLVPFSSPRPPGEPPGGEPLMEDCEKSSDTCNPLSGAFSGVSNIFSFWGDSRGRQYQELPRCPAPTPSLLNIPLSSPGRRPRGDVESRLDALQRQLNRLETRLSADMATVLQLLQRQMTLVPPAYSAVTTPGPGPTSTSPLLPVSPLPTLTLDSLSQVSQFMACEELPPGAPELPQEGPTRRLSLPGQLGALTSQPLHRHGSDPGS

Row | Structure (SMILES) | IC50 (Gamma-secretase [1]) | IC50 [2] | IC50 (Gamma-secretase [3]) | IC50 [4]
1 | COc1cc(-c2cn(C3C(=O)NC4CCC3C4)nn2)ccc1-n1cnc(C)c1 (racemic) | 9870 nM | > 50000 nM | 1090 nM | 
2 | COc1cc(-c2cn(CC(=O)NC3C4CC5CC(C4)CC3C5)nn2)ccc1-n1cnc(C)c1 (configuration not stated) | > 10000 nM | > 50000 nM | 680 nM | 
3 | COc1cc(-c2cn(CC(=O)N(c3ccccc3)c3ccccc3)nn2)ccc1-n1cnc(C)c1 | > 10000 nM |  | 1630 nM | 
4 | COc1cc(-c2cn(CC(=O)N(Cc3ccccc3)Cc3ccccc3)nn2)ccc1-n1cnc(C)c1 | 4420 nM | > 50000 nM | 370 nM | 
5 | COc1cc(-c2cn(CC(=O)N(Cc3ccccc3)[C@H](C)c3ccccc3)nn2)ccc1-n1cnc(C)c1 | 3010 nM | > 50000 nM | 230 nM | 
6 | COc1cc(-c2cn(CC(=O)N([C@H](C)c3ccccc3)[C@H](C)c3ccccc3)nn2)ccc1-n1cnc(C)c1 | 5170 nM | > 50000 nM | 430 nM | 
7 | COc1cc(-c2cn(C3CC(C)(C)CCNC3=O)nn2)ccc1-n1cnc(C)c1 (racemic) | 7420 nM | > 50000 nM | 1310 nM | 20800 nM
8 | COc1cc(-c2cn(C3CC(C(F)(F)F)CNC3=O)nn2)ccc1-n1cnc(C)c1 (racemic) | 6160 nM | > 50000 nM | 1110 nM | > 30000 nM
9 | COc1cc(-c2cn(CC(=O)Nc3cccc4ccccc34)nn2)ccc1-n1cnc(C)c1 | 4850 nM | 26700 nM | 610 nM | > 10000 nM
10 | COc1cc(-c2cn(C3CCCC(C(C)(C)C)NC3=O)nn2)ccc1-n1cnc(C)c1 (racemic) | 5120 nM | > 50000 nM | 480 nM | 
11 | COc1cc(-c2cn(CC(=O)N(Cc3ccccc3)CC(F)(F)F)nn2)ccc1-n1cnc(C)c1 | 2430 nM | > 40000 nM | 270 nM | 
12 | COc1cc(-c2cn(CC(=O)N3CCC(c4nc5ccccc5o4)CC3)nn2)ccc1-n1cnc(C)c1 | > 10000 nM | > 50000 nM | 940 nM | 10300 nM
13 | COc1cc(-c2cn(C3CC[C@H]4CCCC[C@@H]4NC3=O)nn2)ccc1-n1cnc(C)c1 (mixture of isomers) | 3860 nM | > 50000 nM | 620 nM | 
14 | COc1cc(-c2cn(C3CC(C(F)(F)F)CCNC3=O)nn2)ccc1-n1cnc(C)c1 (racemic) | 9100 nM | > 50000 nM | 1270 nM | 
15 | COc1cc(-c2cn(CC(=O)N(C3CCCCC3)C3CCCCC3)nn2)ccc1-n1cnc(C)c1 | > 10000 nM | 9000 nM | 200 nM | 
16 | COc1cc(-c2cn(CC(=O)N(c3ccccc3)C3CCCCC3)nn2)ccc1-n1cnc(C)c1 | 8710 nM |  | 620 nM | 
17 | COc1cc(-c2cn(C3CCCCNC3=O)nn2)ccc1-n1cnc(C)c1 (racemic) | > 10000 nM | > 50000 nM | 4420 nM | 
18 | COc1cc(-c2cn([C@H]3CCCCN(CC(F)(F)F)C3=O)nn2)ccc1-n1cnc(C)c1 | 2210 nM | > 50000 nM | 300 nM | 

The next compounds have a lower IC50 (Gamma-secretase [1]) than those just listed; values first:

Row | IC50 (Gamma-secretase [1]) | IC50 [2] | IC50 (Gamma-secretase [3]) | Structure (SMILES) | IC50 [4]
19 | 2070 nM | 29600 nM | 450 nM | COc1cc(-c2cn(CC(=O)Nc3ccc4c(c3)OC(F)(F)O4)nn2)ccc1-n1cnc(C)c1 | 
20 | 1910 nM | > 50000 nM | 290 nM | COc1cc(-c2cn([C@H]3C[C@@H](C(F)(F)F)CN(CC(F)(F)F)C3=O)nn2)ccc1-n1cnc(C)c1 | 
21 | 1900 nM | > 50000 nM | 240 nM | COc1cc(-c2cn(CC(=O)N(Cc3ccc(F)cc3)C3C4CC5CC(C4)CC3C5)nn2)ccc1-n1cnc(C)c1 (configuration not stated) | 250 nM
22 | 1330 nM | > 50000 nM | 240 nM | COc1cc(-c2cn([C@H]3C[C@@H](C(C)(C)C)CCN(CC45CC6CC(CC(C6)C4)C5)C3=O)nn2)ccc1-n1cnc(C)c1 | 
23 | 1250 nM | 24600 nM | 180 nM | COc1cc(-c2cn(CC(=O)N(CC(F)(F)F)c3ccc4c(c3)CCC4)nn2)ccc1-n1cnc(C)c1 | 
24 | 1230 nM | 45300 nM | 330 nM | COc1cc(-c2cn(C3CC([Si](C)(C)C)CCNC3=O)nn2)ccc1-n1cnc(C)c1 (racemic) | 
25 | 1180 nM | 38200 nM | 160 nM | COc1cc(-c2cn(CC(=O)N(CC(F)(F)F)c3ccc4c(c3)OC(F)(F)O4)nn2)ccc1-n1cnc(C)c1 | 
26 | 840 nM | 20000 nM | 130 nM | COc1cc(-c2cn([C@H]3C[C@@H](C(C)(C)C)CCN(CC(C)(C)C)C3=O)nn2)ccc1-n1cnc(C)c1 | 
27 | 660 nM | 48500 nM | 80 nM | COc1cc(-c2cn(CC(=O)N(CC(F)(F)F)c3ccc4ccccc4c3)nn2)ccc1-n1cnc(C)c1 | 
28 | 660 nM | 17000 nM | 160 nM | COc1cc(-c2cn(C3CC(C4CCCCC4)CCNC3=O)nn2)ccc1-n1cnc(C)c1 (racemic) | 3680 nM
29 | 510 nM | 11100 nM | 80 nM | COc1cc(-c2cn([C@H]3CC[C@H](c4ccccc4)CN(Cc4ccccc4)C3=O)nn2)ccc1-n1cnc(C)c1 | 
30 | 440 nM | 10200 nM | 70 nM | COc1cc(-c2cn([C@H]3C[C@@H]([Si](C)(C)C)CCN(Cc4ccccc4)C3=O)nn2)ccc1-n1cnc(C)c1 | 
31 | 420 nM | 40800 nM | 80 nM | COc1cc(-c2cn([C@H]3C[C@@H](C(F)(F)F)CCN(Cc4ccccc4)C3=O)nn2)ccc1-n1cnc(C)c1 | 
32 | 420 nM | 40100 nM | 80 nM | COc1cc(-c2cn([C@H]3C[C@@H](C(C)(C)C)CCN(Cc4ccccc4)C3=O)nn2)ccc1-n1cnc(C)c1 | 
33 | 410 nM | 45100 nM | 90 nM | COc1cc(-c2cn(CC(=O)N(CC(F)(F)F)c3cccc4ccccc34)nn2)ccc1-n1cnc(C)c1 | 
34 | 210 nM | > 50000 nM | 20 nM | COc1cc(-c2cn([C@H]3C[C@@H](C(F)(F)F)CCN(CC(F)(F)F)C3=O)nn2)ccc1-n1cnc(C)c1 | 
35 | 170 nM | 24300 nM | 9 nM | COc1cc(-c2cn([C@H]3C[C@@H](C(C)(C)C)CCN(CC(F)(F)F)C3=O)nn2)ccc1-n1cnc(C)c1 | 
36 | 150 nM | > 50000 nM | 20 nM | COc1cc(-c2cn([C@H]3C[C@@H](c4ccccc4)CCN(CC(F)(F)F)C3=O)nn2)ccc1-n1cnc(C)c1 | 
